Bioassay records from PubChem.
Hits are enriched below; roughly 2.2% of the tested compounds scored in any of these assays.
Rtt109 HAT inh – inhibitors of Candida albicans Rtt109/Vps75 histone acetyltransferase; Q5AAJ8; purified Rtt109/Vps75, ThioGlo CoA-SH fluorescence, 4 h; inhibition, % at 34.9 µM; 330,000 tested, 0.16% active; AID 540336;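 active means inhibition of at least 50% in every replicate; inconclusive means best replicate reaches 50% inhibition but some replicates fall short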
dFosB act-1 – mouse delta FosB homodimer activation; P13346; purified delta FosB, TAMRA-CDK5 oligo fluorescence polarization; percent of positive-control signal above neutral wells; activation, % at 25 µM; 340,000 tested, 0.99% active;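 active means mean activation above about 17%, with every replicate also reaching it, limit read from the data, passing the limit was not always enough; inconclusive means only one of the two conditions met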
CAL PDZ FP-1 – blocks peptide binding to human CAL PDZ domain. Q9HD26. purified CAL PDZ, TMR-peptide fluorescence polarization, 1 h. inhibition, % at 20 µM. 330,000 tested, 0.02% active;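 active means highest replicate inhibition of at least 40%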;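 further: plate controls were DMSO neutral control wells for no effect and unlabeled competitor peptide control wells for full effect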
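Test system: tagged CAL PDZ domain / Buffer or medium: sodium phosphate/NaCl buffer pH 7.4 with TCEP, IgG, Thesit / Reagent: TMR-labelled reporter peptide T*-PRC34 bound in PDZ groove / Compound dosing: single point, 20 µM / Schedule: 1 h incubation at room temperature before polarization reading / Technique: fluorescence polarization (mP) / Benchmarks: unlabelled peptide, DMSO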
CAL PDZ FP-2 – blocks peptide binding to the human CAL PDZ domain; Q9HD26; 300,000 tested, 0.92% active; purified CAL PDZ, TMR-peptide fluorescence polarization, 1 h; inhibition, % at 24.9 µM;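 active means mean inhibition of at least 30% with at least half of replicates also reaching 30%; inconclusive means no clear call, values can overlap the other calls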;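 further: 0% = DMSO neutral control and 100% = excess unlabeled competitor peptide PRC23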
Dyrk1A ADPGlo – blocks rat Dyrk1A kinase activity; ADP-Glo luminescence, NFATc1 peptide; 310,000 tested, 0.43% active; inhibition, % at 12.5 µM; in the data active means inhibition above about 50%;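 further: plate controls were vehicle with enzyme for no effect and no enzyme for full effect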
CDK5 inh – CDK5/p35 (human) kinase inhibition; Q00535+Q15078; Recombinant CDK5/p35, ADP-Glo luminescence, 60 min; inhibition, % at 10 µM; 330,000 tested, 0.01% active;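 active means highest replicate inhibition of at least 50% and at least 75% of replicates reaching 50%; inconclusive means only one of the two criteria met; inactive means both criteria failed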;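 further: plate controls were DMSO neutral control for no effect and GW8510 at 10 µM for full effect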
Target sequence (Q00535 whole entry, looked up): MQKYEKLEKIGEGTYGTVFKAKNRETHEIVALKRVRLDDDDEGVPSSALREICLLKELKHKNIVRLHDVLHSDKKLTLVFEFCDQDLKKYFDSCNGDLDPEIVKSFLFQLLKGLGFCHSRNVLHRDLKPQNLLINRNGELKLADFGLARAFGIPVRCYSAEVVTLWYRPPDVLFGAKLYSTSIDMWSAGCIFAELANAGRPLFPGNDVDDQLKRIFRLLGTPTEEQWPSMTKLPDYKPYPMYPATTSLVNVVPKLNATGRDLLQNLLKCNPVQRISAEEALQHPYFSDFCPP
Target sequence (Q15078 whole entry, looked up): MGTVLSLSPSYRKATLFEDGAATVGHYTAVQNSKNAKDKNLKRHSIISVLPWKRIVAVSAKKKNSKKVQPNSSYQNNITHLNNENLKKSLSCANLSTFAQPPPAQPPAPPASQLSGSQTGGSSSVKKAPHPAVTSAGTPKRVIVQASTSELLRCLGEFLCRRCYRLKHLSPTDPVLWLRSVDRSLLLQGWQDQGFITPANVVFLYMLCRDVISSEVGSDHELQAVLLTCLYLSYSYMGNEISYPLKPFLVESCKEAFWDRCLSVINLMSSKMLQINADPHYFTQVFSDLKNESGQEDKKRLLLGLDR
dFosB act-2 – enhances mouse delta FosB homodimer binding to DNA; AID 588690; 2,400 tested, under 10 active; activation, % at 24.9 µM; purified delta FosB, TAMRA-CDK5 oligo fluorescence polarization; normalised: neutral wells 0, positive control 100; shares compounds with dFosB act-1;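 active means highest replicate activation at or above 34% and every replicate reaching that threshold; inconclusive means meets only one of the two criteria; inactive means meets neither criterion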;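 further: higher polarization means more probe DNA bound by delta FosB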
Starred values were filed as active, the others as inactive; u = inconclusive; x = no result given.

SMILES | Rtt109 HAT inh | dFosB act-1 | CAL PDZ FP-1 | CAL PDZ FP-2 | Dyrk1A ADPGlo | CDK5 inh | dFosB act-2
Cc1ccc(C(=O)NCCNc2nc3cc(C)c(C)cc3cc2C)cc1 | -1.3 | 40.7* | -2.8 | -1.5 | 1.9 | 0.6 | 0.7
Nc1nnc(SCC(=O)Nc2cc(S(=O)(=O)N3CCOCC3)ccc2N2CCCC2)s1 | 1.3 | -2.9 | -2.5 | 67.5* | x | -0.6 | x
O=C(Cc1csc(Nc2nc(=S)[nH]c3ccccc23)n1)NCCCN1CCN(c2ccccc2F)CC1 | 17.1 | 20.4* | -1.2 | -3.5 | 0.8 | 0.9 | 2.8
NC(=O)COC(=O)CSc1ccc2ccccc2c1 | -2.3 | 6.1 | -2.4 | -1.4 | -1.6 | 0.8 | x
O=C(Nc1ccccc1C(=O)OCC(=O)N1CCc2ccccc2C1)c1ccco1 | 3.4 | -10.4 | -1.5 | -0.9 | -3.6 | -2.3 | x
CCC(C)(C)NC(=O)C(c1cccn1C)N(Cc1ccc(OC)cc1)C(=O)Cn1nnc2ccccc21 (stereo not given) | -0.7 | 3.1 | -0.4 | x | -9.9 | -0.3 | x
Clc1ccc(Cn2cc(/C=N/n3cnnc3)c3ccccc32)c(Cl)c1 | -1.2 | 24.7* | -0.5 | 5.1 | -1.7 | -1.3 | 3.4
C=CCn1c(C)cc(-c2csc(NC(=O)C3CCN(c4ncnc5sc(C)c(C)c45)CC3)n2)c1C | -9.5 | 30.1* | -0.4 | -4.1 | x | 0.7 | 0.2
Cc1cc(NC(=O)CN2C(=O)/C(=C/c3ccccc3F)SC2=S)no1 | -7.0 | u | -0.7 | x | -7.2 | -2.9 | x
Cc1nn(CC(=O)NCCCN2CCCCC2)c(=O)c2cccn12 | 10.0 | -5.2 | -2.6 | 1.7 | -0.7 | -2.2 | x
O=C(Cn1c(NCCO)nc2ccccc21)Nc1ccc2c(c1)OCCCO2 | 0.3 | -3.7 | -3.4 | 4.4 | 12.4 | 0.3 | x
Cc1cnc(NC(=O)c2ccc(-c3ccc([N+](=O)[O-])cc3)o2)s1 | -1.2 | 59.9* | 0.7 | -0.9 | 0.5 | -1.8 | 2.0
COc1ccc(Cn2c(SCc3ccccc3C)nc3cc(OC)c(OC)cc3c2=N)cc1 | 10.2 | 45.3* | -4.2 | 5.7 | 1.2 | -0.4 | 1.8
Cc1cccc(C)c1NS(=O)(=O)c1ccc(NC(=O)c2ccc(Cl)c([N+](=O)[O-])c2)cc1 | 4.7 | 39.6* | -2.7 | -3.6 | -2.3 | -2.4 | -1.5
COc1ccc2[nH]c(C)c(-c3csc(N)n3)c2c1 | -4.5 | -6.8 | -0.3 | -0.7 | -4.4 | -1.1 | x
CC(=O)Nc1cc2c(cc1[N+](=O)[O-])-c1ccccc1C2=NO | -4.8 | 5.6 | -0.5 | -1.2 | 44.7 | 1.9 | x
CC(=O)Nc1ccc(NC(=O)COC(=O)c2ccc(S(=O)(=O)N(C)c3ccccc3)cc2)cc1 | 0.0 | 37.6* | -0.3 | x | 0.5 | -3.6 | 0.4
CCCCN(C(=O)c1cc(Cl)nc2ccccc12)c1c(N)n(Cc2ccccc2)c(=O)[nH]c1=O | -0.1 | 26.5* | -2.0 | -0.6 | -5.6 | 0.5 | -1.3
O=C(Nc1cc(Cl)ccc1Cl)c1cc(-c2ccco2)on1 | -20.3 | 18.4* | -1.6 | -3.1 | -5.6 | 0.9 | -3.8
O=C(CN1C(=O)S/C(=C\c2ccc(Cl)cc2)C1=O)NC1C=CS(=O)(=O)C1 (stereo not given) | -7.1 | 20.2* | -1.4 | -7.2 | -5.3 | 1.4 | 5.0
Cc1ccc(Nc2nnc(SCc3nc4ccccc4c(=O)[nH]3)s2)cc1 | -3.9 | 43.2* | -2.2 | 0.8 | 14.0 | 0.3 | -1.1
COc1cc(OC)cc(C(=O)NC(=S)Nc2ccc3[nH]c(=O)[nH]c3c2)c1 | -11.3 | 24.5* | -0.3 | -2.2 | 0.0 | -0.6 | -0.8
O=C(Cn1nc(C(=O)O)c2ccccc2c1=O)Nc1ccccc1C(F)(F)F | -6.4 | 77.5* | -2.2 | -0.6 | -4.5 | -0.8 | 3.9
Cc1nn(Cc2ccc(Cl)cc2Cl)c(C)c1NC(=O)Cn1nc([N+](=O)[O-])c(Cl)c1C | 4.1 | 43.6* | 0.3 | -6.9 | -2.8 | 0.6 | 0.7
COc1ccc(-n2nc(C(=O)Nc3ccc(OC)c(OC)c3)c3c4ccccc4n(C)c3c2=O)cc1 | -0.8 | 27.4* | 0.2 | -4.5 | 1.5 | -3.1 | 1.5
SMILES | Rtt109 HAT inh | dFosB act-1 | CAL PDZ FP-1 | CAL PDZ FP-2 | Dyrk1A ADPGlo | CDK5 inh | dFosB act-2
Cn1cc(C(=O)N2CCN(c3cccc(Cl)c3)CC2)c(=O)c2cc(S(=O)(=O)N3CCOCC3)ccc21 | -0.7 | -10.1 | -0.5 | 3.7 | 1.0 | -0.4 | x
Cc1cccc(NS(=O)(=O)c2ccc3c(c2)Cc2cc(S(=O)(=O)Nc4cccc(C)c4C)ccc2-3)c1C | 1.3 | 24.3* | -1.0 | 11.4 | 1.9 | 0.3 | 1.0
Cc1cc(N2CCN(C)CC2)nc2ccc(NC(=S)NCCCN3CCc4ccccc4C3)cc12 | 23.6 | 30.6* | 1.7 | 4.5 | -4.4 | -0.6 | 0.5
CC(C)=CC(=O)OCC(=O)NC1CCCc2ccccc21 (stereo not given) | -13.7 | -2.1 | -0.3 | x | 1.2 | -0.2 | x
Cc1cccc(C(=O)NNC(=O)c2ccc(NC(=O)C(C)(C)C)cc2)c1 | -11.5 | -10.2 | -4.2 | x | -1.0 | 0.5 | x
CC(=O)OCC(=O)N1N=C(c2ccc3ccccc3c2)CC1c1ccccc1 (stereo not given) | -2.8 | -2.1 | -1.6 | 2.9 | -4.1 | 0.7 | x
Cc1cc(NC(=O)c2cncc(Br)c2)ccc1NC(=O)c1cc2ccccc2o1 | -5.1 | 57.6* | -2.1 | -4.8 | -3.0 | 1.6 | -0.1
C#CCOCCOCCOCCNc1nc(N2CCN(C(=O)C(Cc3cc4ccccc4[nH]3)n3cc(C(N)C(C)CC)nn3)CC2)nc(N2CCN(C(=O)C(Cc3cc4ccccc4[nH]3)n3cc(C(N)C(C)CC)nn3)CC2)n1 (stereo not given) | 9.3 | u | 0.4 | 6.9 | 6.3 | 0.8 | x
COc1ccc(OCC(=O)Nc2cc(-c3nn(C)c(=O)c4ccccc34)ccc2OC)cc1 | 5.4 | -13.5 | -3.6 | -0.3 | -2.7 | -0.4 | x
CCOC(=O)N1CCN(S(=O)(=O)c2ccc(C(=O)Nc3nc4ccccc4s3)cc2)CC1 | -8.5 | 23.4* | -1.9 | -2.9 | -7.2 | 1.2 | 0.1
CCCCOc1ccc(C(=O)O)cc1 | 5.2 | 3.9 | x | 1.5 | 5.1 | 0.2 | x
Cc1ccc(-n2nc3c(=O)n(CC(=O)NCCc4ccc(Cl)cc4)nc(C)c3c2C)cc1 | 6.6 | 50.6* | -1.6 | -5.0 | -2.8 | 1.1 | 0.1
COc1ccccc1OC(C)C(=O)N1CCc2ccccc21 (stereo not given) | 0.2 | -4.7 | -1.7 | -0.2 | 3.9 | -2.1 | x
Cc1cc(C)cc(C(=O)Nc2ccc(NC(=O)Cc3ccccc3)cc2)c1 | -4.9 | 42.7* | -0.5 | x | 13.9 | 0.3 | 5.0
COc1ccc(C(=O)Nc2ccc3c(c2)C(=O)NC3=O)cc1 | -5.3 | 49.1* | -0.8 | x | 1.1 | 2.4 | 3.2
